# Assays:
# [1] = Tolerability during mouse PK study; assay type: in vivo; conditions: mice
# [2] = test system: CDK1, 2, 4, 5, 6, 8 and 9; assay: Western blotting analysis of other CDKs in Jurkat cells; assay type: cell-based, human; conditions: 0.1 to 0.5 μM, 6 hours
# Method in brief: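 Jurkat cells were exposed to test compound at 0.1–0.5 μM for 6 h. Lysis was in ice-cold RIPA (pH 7.4) with protease and phosphatase inhibitors, with BCA protein quantitation. Samples were boiled 10 min at 95 °C, run on 4–20% SDS-PAGE, and transferred to nitrocellulose. Primary antibodies were applied overnight at 4 °C, then IRDye secondaries for 1 h at room temperature, with infrared detection.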
# MAT1 = assay: Western blotting analysis of MAT1 in OVCAR3 and Jurkat cells; assay type: cell-based; conditions: Western blot, 6 h
# Method in brief: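 OVCAR3 and Jurkat cells were exposed to test compound for 6 h. RIPA lysates were BCA-equalised, resolved on 4–20% SDS-PAGE, and transferred to nitrocellulose. Blots were probed overnight at 4 °C for MAT1, Cyclin H and CDK7 (each 1:1000) plus β-actin (1:5000), then with IRDye secondaries for 1 h at room temperature, and imaged by infrared scanning.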
# OVCAR3 cells = assay: CellTiter-Glo proliferation assay, OVCAR3; assay type: cell-based; conditions: OVCAR3, 72h
# Method in brief: (§1)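 Cells were grown in RPMI 1640 with 10% heat-inactivated FBS and penicillin/streptomycin at 37 °C and 5% CO2, and tested mycoplasma-negative. They were seeded at 10^4/ml and treated in triplicate. Compounds were dispensed by robot from 10 mM or 1 mM stocks, with DMSO equalised across wells. A non-degrading analogue and the parent inhibitor served as controls. After 72 h, CellTiter-Glo was added for 10–15 min at room temperature and luminescence was read.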
# [3] = Mouse pharmacokinetic study; assay type: in vivo, mice
# OVCAR3 cells proteome = assay: Multiplexed quantitative mass-spectrometry-based proteomics in OVCAR3 cells; assay type: cell-based, human; conditions: OVCAR3, 0.1 μM, 6 h
# Method in brief: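 OVCAR3 cells in triplicate plates adhered 24 h, then received 0.1 μM test compound or DMSO for 6 h. Lysis was in 2% SDS buffer, followed by 5 mM DTT (37 °C, 1 h) and 15 mM iodoacetamide. Lys-C then trypsin (each 1:75) digested the samples. 150 μg per sample was TMT18-labelled, fractionated at pH 8, and quantified by SPS-MS3 on an Orbitrap. Target-decoy SEQUEST search; peptides with TMT sum >200 and isolation specificity >0.7 kept.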
# CDK7 [4] = target: T1, CDK7 (Homo sapiens, UniProt P50613); assay: Immunoblot analysis of CDK7 degradation in Jurkat cells; assay type: cell-based
# T1 sequence (P50613 2-346 limits assumed): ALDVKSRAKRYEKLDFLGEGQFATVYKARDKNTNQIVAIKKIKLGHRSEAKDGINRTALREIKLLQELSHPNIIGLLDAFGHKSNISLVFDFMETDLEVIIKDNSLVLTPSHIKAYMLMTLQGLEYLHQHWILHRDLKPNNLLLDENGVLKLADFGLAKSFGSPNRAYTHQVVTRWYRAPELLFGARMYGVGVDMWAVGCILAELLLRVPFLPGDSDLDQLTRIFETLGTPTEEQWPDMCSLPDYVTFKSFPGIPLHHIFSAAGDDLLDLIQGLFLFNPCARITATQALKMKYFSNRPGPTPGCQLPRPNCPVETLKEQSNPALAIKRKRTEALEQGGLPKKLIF
# T1 sequence (P51946 whole entry partner): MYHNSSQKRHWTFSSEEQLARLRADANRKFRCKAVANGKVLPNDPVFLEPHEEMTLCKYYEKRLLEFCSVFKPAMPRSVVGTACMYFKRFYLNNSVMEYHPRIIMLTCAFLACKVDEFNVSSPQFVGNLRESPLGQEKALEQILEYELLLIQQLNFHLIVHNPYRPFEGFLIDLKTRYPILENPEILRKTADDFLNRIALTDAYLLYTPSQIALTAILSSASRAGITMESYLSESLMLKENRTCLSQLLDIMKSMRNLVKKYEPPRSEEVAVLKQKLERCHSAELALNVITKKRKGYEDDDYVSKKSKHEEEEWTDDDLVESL
# T1 sequence (P51948 whole entry partner): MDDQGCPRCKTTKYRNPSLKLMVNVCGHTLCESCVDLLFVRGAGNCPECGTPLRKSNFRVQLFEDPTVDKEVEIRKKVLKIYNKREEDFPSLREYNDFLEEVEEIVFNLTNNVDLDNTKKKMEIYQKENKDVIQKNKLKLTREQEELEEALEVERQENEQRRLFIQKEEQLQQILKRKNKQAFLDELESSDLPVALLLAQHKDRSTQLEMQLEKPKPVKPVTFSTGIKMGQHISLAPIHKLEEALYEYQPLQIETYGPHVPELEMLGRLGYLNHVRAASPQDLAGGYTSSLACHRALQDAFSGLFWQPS
# Method in brief: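 Jurkat cells received test compound at 0.1 or 1 μM for 16 h, 0.1 μM for 0.5–24 h, or a concentration series for 6 h. Other arms were pretreated 2 h with MG132, MLN-4924, parent CDK7 inhibitor or VHL ligand, or used VHL-knockout Jurkat (6 h). Blots: RIPA lysis, 4–20% SDS-PAGE, nitrocellulose, anti-CDK7 1:1000, β-actin 1:5000, IRDye secondaries. Mean ± SEM of three biological replicates.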
# CDK7 [5] = target: T1, CDK7; assay: Immunoblot analysis of CDK7 degradation in different cell lines; assay type: cell-based; conditions: 6 h
# Method in brief: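 Cell lines grown in RPMI 1640/10% FBS were exposed to test compound for 6 h. Lysis was in ice-cold RIPA (pH 7.4) with protease/phosphatase inhibitors, with BCA-equalised loading. Proteins were run on 4–20% SDS-PAGE and transferred to nitrocellulose. Blots were probed overnight at 4 °C with anti-CDK7 1:1000 and β-actin 1:5000, then with IRDye secondaries for 1 h at room temperature, and scanned by infrared imaging.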
# LONRF2 = assay: Western blot of LONRF2; assay type: cell-based; conditions: 0.1 to 5 μM
# Method in brief: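 Immunoblot with anti-LONRF2 1:1000 overnight at 4 °C and β-actin 1:5000 as loading control. RIPA lysates with protease/phosphatase inhibitors were BCA-equalised, run on 4–20% SDS-PAGE, and transferred to nitrocellulose. IRDye secondaries were applied for 1 h at room temperature, followed by infrared scanning.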
# Jurkat cells = assay: CellTiter-Glo proliferation assay, Jurkat; assay type: cell-based, human; conditions: 72h
# Method in brief: as §1
# SUDHL5 cells = assay: CellTiter-Glo proliferation assay, SUDHL5; assay type: cell-based; conditions: SUDHL5, 72h
# Method in brief: as §1
# CDK7/Cyclin H/MNAT1 = CDK7/Cyclin H/MNAT1 (Homo sapiens, UniProt P50613); assay: Adapta Eu kinase assay; assay type: biochemical
# Chain of CDK7/Cyclin H/MNAT1 (P50613 whole entry): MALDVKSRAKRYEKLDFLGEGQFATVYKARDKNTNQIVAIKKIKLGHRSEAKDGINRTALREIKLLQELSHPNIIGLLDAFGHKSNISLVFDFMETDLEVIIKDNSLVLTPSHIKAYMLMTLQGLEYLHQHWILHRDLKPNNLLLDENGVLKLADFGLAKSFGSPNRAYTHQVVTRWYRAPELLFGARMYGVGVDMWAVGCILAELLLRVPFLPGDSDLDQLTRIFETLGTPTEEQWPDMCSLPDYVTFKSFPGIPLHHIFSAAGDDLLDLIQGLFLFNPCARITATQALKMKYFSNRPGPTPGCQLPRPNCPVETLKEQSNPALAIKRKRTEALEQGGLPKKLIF
# Chain of CDK7/Cyclin H/MNAT1 (P51946 whole entry partner): as the sequence (P51946 whole entry partner) above
# Chain of CDK7/Cyclin H/MNAT1 (P51948 whole entry partner): as the sequence (P51948 whole entry partner) above
# Method in brief: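 CDK7/Cyclin H/MNAT1 complex tested by an outside contract service in Adapta Eu format, with ATP at its Km concentration.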
# Molt4 cells = assay: CellTiter-Glo proliferation assay, Molt4; assay type: cell-based; conditions: Molt4, 72h
# Method in brief: as §1
# A549 cells = assay: CellTiter-Glo proliferation assay, A549; assay type: cell-based; conditions: A549, 72h
# Method in brief: as §1
# [6] = Jurkat cells, 0.1 μM or 1 μM, 16 h, Western blot
# [7] = Jurkat cells, 1 μM, 16 h, Western blot
smiles,measurement,setting,value
"Cc1ncsc1-c1ccc([C@H](C)NC(=O)[C@@H]2C[C@@H](O)CN2C(=O)[C@@H](NC(=O)CCCC#Cc2ccc(C(=O)Nc3n[nH]c4c3CN(C(=O)N[C@H](CN(C)C)c3ccccc3)C4(C)C)cc2)C(C)(C)C)cc1 [Compound 17, N-((S)-2-(dimethylamino)-1-phenylethyl)-3-(4-(6-(((S)-1-((2S,4R)-4-hydroxy-2-(((S)-1-(4-(4-methylthiazol-5-yl)phenyl)ethyl)carbamoyl)pyrrolidin-1-yl)-3,3-dimethyl-1-oxobutan-2-yl)amino)-6-oxohex-1-yn-1-yl)benzamido)-6,6-dimethyl-4,6-dihydropyrrolo[3,4-c]pyrazole-5(1H)-carboxamide]",clinical signs,[1]; during the PK study,no clinical signs were observed
same,tolerability,[1]; single dose IV 3 mg/kg or IP 10 mg/kg,well tolerated
same,protein levels of other CDK family members,[2],barely affected the protein levels
same,MAT1 protein level,MAT1,dose-dependent downregulation
same,antiproliferative effect (in words),OVCAR3 cells,efficacies comparable to its parental compound YKL-5–167
same,concentration at 6 h,"[3]; male, CD1, mouse, plasma, ip, 10 mg/kg",1490 nM
same,clearance,"[3]; mice, IV 3 mg/kg and IP 10 mg/kg",low clearance
same,maximum plasma concentration,"[3]; mice, single IP injection, 10 mg/kg",3.39 µM
same,CDK7 abundance (proteomics),OVCAR3 cells proteome,significantly downregulated
same,Cyclin H abundance (proteomics),OVCAR3 cells proteome,significantly downregulated
same,number of significantly changed proteins,"OVCAR3 cells proteome; 6538 proteins identified, 1.75-fold cutoff, p-value < 0.001, vs DMSO",only three significantly changed proteins were identified
same,CDK7 degradation (in words),CDK7 [4]; [6],most effective degrader for CDK7
same,reduction in CDK7 protein,CDK7 [4]; [6],up to 95%
same,time at which degradation of CDK7 was observable,"CDK7 [4]; Jurkat cells, 0.1 μM, time course up to 24 hours",≤ 0.5 h
same,CDK7 degradation after pretreatment with MG132 or MLN-4924,"CDK7 [4]; Jurkat cells, 2 h pretreatment, then 17 for 6 h",rescued CDK7 degradation
same,hook effect,"CDK7 [4]; Jurkat cells, 6 h, up to 5 μM",no hook effect was observed
same,"CDK7 degradation, concentration dependence","CDK7 [4]; Jurkat cells, different concentrations, 6 h",efficiently induced CDK7 degradation in a dose-dependent manner
same,CDK7 degradation in cells lacking VHL,"CDK7 [4]; VHL-knockout Jurkat cells vs wild-type, 6 h",completely abrogated
same,CDK7 degradation,CDK7 [5]; A549 lung adenocarcinoma cell line,Robust degradation
same,CDK7 degradation,CDK7 [5]; Molt4 T lymphoblast cell line,Robust degradation
same,CDK7 degradation,CDK7 [5]; OVCAR3 ovarian adenocarcinoma cell line,Robust degradation
same,CDK7 degradation,CDK7 [5]; SUDHL5 B-cell lymphoma cell line,Robust degradation
same,LONRF2 degradation,LONRF2,did not observed LONRF2 degradation
"Cc1ncsc1-c1ccc([C@H](C)NC(=O)[C@@H]2C[C@H](O)CN2C(=O)[C@@H](NC(=O)CCCC#Cc2ccc(C(=O)Nc3n[nH]c4c3CN(C(=O)N[C@H](CN(C)C)c3ccccc3)C4(C)C)cc2)C(C)(C)C)cc1 [Compound 17-Neg, N-((S)-2-(dimethylamino)-1-phenylethyl)-3-(4-(6-(((S)-1-((2S,4S)-4-hydroxy-2-(((S)-1-(4-(4-methylthiazol-5-yl)phenyl)ethyl)carbamoyl)pyrrolidin-1-yl)-3,3-dimethyl-1-oxobutan-2-yl)amino)-6-oxohex-1-yn-1-yl)benzamido)-6,6-dimethyl-4,6-dihydropyrrolo[3,4-c]pyrazole-5(1H)-carboxamide]",anti-proliferative effect (in words),Jurkat cells,much weaker anti-proliferative effect
same,antiproliferative effect (in words),SUDHL5 cells,much weaker antiproliferative effect
same,IC50,CDK7/Cyclin H/MNAT1,21.1 nM
same,antiproliferative effect (in words),Molt4 cells,much weaker antiproliferative effect
same,antiproliferative effect (in words),OVCAR3 cells,much weaker antiproliferative effect
same,antiproliferative effect (in words),A549 cells,much weaker antiproliferative effect
same,level of CDK7 protein,"CDK7 [4]; Jurkat cells, 6 h, negative control",fails to reduce the level of CDK7 protein
"Cc1ncsc1-c1ccc([C@H](C)NC(=O)[C@@H]2C[C@@H](O)CN2C(=O)[C@@H](NC(=O)CCCCCc2ccc(C(=O)Nc3n[nH]c4c3CN(C(=O)N[C@H](CN(C)C)c3ccccc3)C4(C)C)cc2)C(C)(C)C)cc1 [Compound 18, N-((S)-2-(dimethylamino)-1-phenylethyl)-3-(4-(6-(((S)-1-((2S,4R)-4-hydroxy-2-(((S)-1-(4-(4-methylthiazol-5-yl)phenyl)ethyl)carbamoyl)pyrrolidin-1-yl)-3,3-dimethyl-1-oxobutan-2-yl)amino)-6-oxohexyl)benzamido)-6,6-dimethyl-4,6-dihydropyrrolo[3,4-c]pyrazole-5(1H)-carboxamide]",IC50,CDK7/Cyclin H/MNAT1,20.3 nM
same,CDK7 degradation (in words),CDK7 [4]; [6],slightly decreased degradation activity
"Cc1ncsc1-c1ccc(CNC(=O)C2CC(O)CN2C(=O)C(NC(=O)C2(F)CC2)C(C)(C)C)c(OCCCCCCCCNC(=O)c2ccc(C(=O)Nc3n[nH]c4c3CN(C(=O)N[C@H](CN(C)C)c3ccccc3)C4(C)C)cc2)c1 (stereo partly drawn) [Compound 20, N1-(5-(((S)-2-(dimethylamino)-1-phenylethyl)carbamoyl)-6,6-dimethyl-1,4,5,6-tetrahydropyrrolo[3,4-c]pyrazol-3-yl)-N4-(8-(2-((1-(2-(1-fluorocyclopropane-1-carboxamido)-3,3-dimethylbutanoyl)-4-hydroxypyrrolidine-2-carboxamido)methyl)-5-(4-methylthiazol-5-yl)phenoxy)octyl)terephthalamide]",IC50,CDK7/Cyclin H/MNAT1,12.1 nM
same,CDK7 degradation (in words),CDK7 [4]; [7],moderate reduction of CDK7 protein levels
"Cc1ncsc1-c1ccc(CNC(=O)C2CC(O)CN2C(=O)C(NC(=O)C2(F)CC2)C(C)(C)C)c(OCCOCCOCCNC(=O)c2ccc(C(=O)Nc3n[nH]c4c3CN(C(=O)N[C@H](CN(C)C)c3ccccc3)C4(C)C)cc2)c1 (stereo partly drawn) [Compound 21, N1-(5-(((S)-2-(dimethylamino)-1-phenylethyl)carbamoyl)-6,6-dimethyl-1,4,5,6-tetrahydropyrrolo[3,4-c]pyrazol-3-yl)-N4-(2-(2-(2-(2-((1-(2-(1-fluorocyclopropane-1-carboxamido)-3,3-dimethylbutanoyl)-4-hydroxypyrrolidine-2-carboxamido)methyl)-5-(4-methylthiazol-5-yl)phenoxy)ethoxy)ethoxy)ethyl)terephthalamide]",IC50,CDK7/Cyclin H/MNAT1,13.4 nM
same,CDK7 degradation (in words),CDK7 [4]; [7],moderate reduction of CDK7 protein levels

# Reference: publication PMC11316633 (European journal of medicinal chemistry, 2024)
